Assay [1] concerns the target C-X-C chemokine receptor type 4 (Homo sapiens, UniProt P61073). Nature of the assay: Inhibitory activity against CXCR4-specific monoclonal antibody 12G5 (mAb-12G5) binding to human chemokinin receptor CXCR4 in lymphocytic SUP-T1 cells. It counts as cell-based. In outline:
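SUP-T1 cells preincubated with compound or PBS 15 min at room temperature, washed, then exposed to CXCR4 mAb 12G5 for 30 min, washed, stained with FITC goat anti-mouse antibody for 30 min at room temperature. Flow cytometry measured percent positive cells and MFI; inhibition derived from MFI, IC50 calculated.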

The subject of assay [2] is Human immunodeficiency virus 2. Nature of the assay: Antiviral effective concentration for Inhibitory activity on HIV-2(ROD) replication in MT-4 cells. The format is functional, organism-based. To be noted: Human immunodeficiency virus 2, MT4. In outline:
(§1)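 MT-4 cells infected at MOI 0.01 (100 × CCID50) with HIV-1 (IIIB) or HIV-2 (ROD) in presence of graded compound concentrations; antiviral and cytotoxicity run in parallel, CC50 on mock-infected cells. After 5 days of growth, viable cells counted by MTT colorimetry. EC50 = concentration protecting 50% of infected cells from cytopathicity; values averaged over several experiments.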

Assay [3] has as its system Human immunodeficiency virus 1. Nature of the assay: Antiviral effective concentration for Inhibitory activity on HIV-1(IIIB) replication in MT-4 cells. It counts as functional, organism-based. To be noted: Human immunodeficiency virus 1, MT4. In a few lines:
as §1

A further assay concerns MT4. The assay can be described thus: 50% cytotoxic concentration was tested against HIV infected MT-4 cells. As to conditions: Homo sapiens, in the assay text read “mock-infected” for “HIV infected”. It counts as functional. In outline: as §1

Experimental findings from ChEMBL document CHEMBL1132406, “Synthesis and structure-activity relationships of phenylenebis(methylene)-linked bis-azamacrocycles that inhibit HIV-1 and HIV-2 replication by antagonism of the chemokine receptor CXCR4” (J Med Chem, 1999) are described below.

Each structure is given as a SMILES string.

Chain of C-X-C chemokine receptor type 4 (P61073 whole entry): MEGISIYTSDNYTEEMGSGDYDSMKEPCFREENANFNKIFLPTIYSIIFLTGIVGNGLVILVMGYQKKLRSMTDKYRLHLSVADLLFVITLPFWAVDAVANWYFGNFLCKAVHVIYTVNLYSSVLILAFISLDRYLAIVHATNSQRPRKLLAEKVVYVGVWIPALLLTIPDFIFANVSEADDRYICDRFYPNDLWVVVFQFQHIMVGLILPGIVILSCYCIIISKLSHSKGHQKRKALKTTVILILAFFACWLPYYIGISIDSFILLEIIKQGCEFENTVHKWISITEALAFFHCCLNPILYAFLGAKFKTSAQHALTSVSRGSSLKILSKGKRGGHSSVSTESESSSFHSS

As a reminder, the IC50 is the midpoint of a concentration-inhibition curve. As usually defined, the EC50 is the concentration that produces a half-maximal response. In general, CC50 refers to the concentration that lowers cell viability or growth by half. Consider `c1cc2nc(c1)CNCCN(Cc1ccc(CN3CCNCc4cccc(n4)CNCC3)cc1)CCNC2`, for which the IC50 in assay [1] was determined as 4.36 µM. Further, the EC50 in assay [2] was 0.127 µM; in assay [3], 0.524 µM. This molecule also displayed a CC50 in the assay with MT4 of 8.5 µM.

In assay [1], `c1cc(CN2CCCNCCNCCNCCC2)ccc1CN1CCCNCCNCCNCCC1` registered an IC50 of 0.067 µM. Besides, the EC50 in assay [2] is 0.0422 µM; in assay [3], 0.0337 µM. In the assay with MT4, this molecule returned a CC50 greater than 421 µM.

`Clc1cc2nc(c1)CNCCCN(Cc1ccc(CN3CCCNCc4cc(Cl)cc(n4)CNCCC3)cc1)CCCNC2` had an IC50 in assay [1] of 5.74 µM. Further, the EC50 came out at 0.759 µM in assay [2] and 0.751 µM in assay [3]. This molecule also displayed a CC50 in the assay with MT4 of 17.8 µM.

In turn, `c1cc2nc(c1)CCNCCN(Cc1ccc(CN3CCNCCc4cccc(n4)CCNCC3)cc1)CCNCC2` displayed an IC50 in assay [1] of 0.001 µM. Besides, the EC50 in assay [2] worked out at 0.0016 µM; in assay [3], 0.0008 µM. The molecule further yielded a CC50 with MT4 of 194 µM.

In turn, `c1cc2nc(c1)CNCCCN(Cc1ccc(CN3CCCNCc4cccc(n4)CNCCC3)cc1)CCCNC2` returned an EC50 in assay [3] of 0.534 µM. The same molecule had a 50% cytotoxic concentration (CC50) in the assay on MT4 of 199 µM.

Take `c1cc(CN2CCCNCCCCCNCCC2)ccc1CN1CCCNCCCCCNCCC1`: in assay [1], the IC50 was greater than 35 µM. This molecule also displayed an EC50 in assay [3] of 9.61 µM. This molecule had a CC50 with MT4 of 133 µM.

Regarding `COc1cc2nc(c1)CNCCCN(Cc1ccc(CN3CCCNCc4cc(OC)cc(n4)CNCCC3)cc1)CCCNC2`, the values for the EC50 in assay [2] and in assay [3] were 8.46 µM and 3.1 µM, respectively. Besides, the CC50 in the assay on MT4 is 216 µM.

In assay [3], `c1cc(CN2CCCNCCOCCNCCC2)ccc1CN1CCCNCCOCCNCCC1` displayed a 50% effective concentration (EC50) of 4.49 µM. The same molecule came in with a CC50 in the assay on MT4 greater than 244 µM.

As to `c1cc(CN2CCCOCCOCCCNCC2)ccc1CN1CCCOCCOCCCNCC1`, the IC50 in assay [1] is greater than 35 µM. The EC50 in assay [2] and in assay [3] was greater than 363 µM throughout. In the assay on MT4, this molecule displayed a CC50 greater than 363 µM.

Turning to `c1cc2cc(c1)CNCCCN(Cc1ccc(CN3CCCNCc4cccc(c4)CNCCC3)cc1)CCCNC2`, the EC50 in assay [3] was 7.96 µM. The CC50 in the assay on MT4 amounted to 133 µM.

Take `c1cc(CN2CCNCc3cccc(n3)CNCC2)cc(CN2CCNCc3cccc(n3)CNCC2)c1`: the EC50 in assay [2] turned out to be 0.0025 µM; in assay [3] it was 0.0971 µM. Also, in the assay with MT4, the CC50 worked out at 30 µM.

Regarding `c1cc(CN2CCCNCc3cncc(n3)CNCCC2)ccc1CN1CCCNCc2cncc(n2)CNCCC1`, the IC50 in assay [1] is greater than 35 µM. Besides, the EC50 in assay [2] came to 20.7 µM; in assay [3], 30.9 µM. This molecule returned a CC50 in the assay with MT4 of 209 µM.

As for `Oc1cc2nc(c1)CNCCCN(Cc1ccc(CN3CCCNCc4cc(O)cc(n4)CNCCC3)cc1)CCCNC2`, the IC50 in assay [1] was greater than 35 µM. Further, the EC50 in assay [2] turned out to be 200 µM; in assay [3] it was 174 µM. For the same molecule, the CC50 with MT4 was determined as 200 µM.

`c1cc(CN2CCCSCCSCCCNCC2)ccc1CN1CCCSCCSCCCNCC1`: the IC50 in assay [1] was greater than 35 µM. For the same molecule, the EC50 in assay [2] and in assay [3] was greater than 6.84 µM throughout. This molecule also came in with a CC50 in the assay with MT4 of 6.8 µM.

`c1ccc(-c2cc3nc(c2)CNCCCN(Cc2ccc(CN4CCCNCc5cc(-c6ccccc6)cc(n5)CNCCC4)cc2)CCCNC3)cc1`: the response in assay [3] was half-maximal at 1.75 µM (EC50). The same molecule came in with a CC50 with MT4 of 19.3 µM.

Take `c1cc(CN2CCCNCCNCCCNCC2)ccc1CN1CCCNCCNCCCNCC1`: the CC50 in the assay with MT4 is greater than 421 µM.

For `c1cc2nc(c1)CCNCCCN(Cc1ccc(CN3CCCNCCc4cccc(n4)CCNCCC3)cc1)CCCNCC2`, the results for the concentration for a half-maximal effect (EC50) in assay [2] and in assay [3] were 1.21 µM and 0.421 µM, respectively. Further, the 50% cytotoxic concentration (CC50) in the assay with MT4 was 142 µM.
